For assay [1], the species on record is Canis familiaris. The assay can be described thus: The inotropic effect tested in vitro by using isolated blood-perfused dog heart preparations. In kind it is functional, Canis lupus familiaris. The gist of the method:
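Isolated dog papillary muscle, blood-perfused by cross-circulation through cannulated arteries from a pentobarbital-anesthetized, heparinized donor dog. Intra-arterial microsyringe injection; developed tension recorded. Activity ratio = amrinone ED50 (half-maximal amrinone response) / test-compound dose producing an equal response.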

Assay [2] is filed under the species Canis familiaris. In words: The chronotropic effect tested in vitro by using isolated blood-perfused dog heart preparations. Type of assay: functional, Canis lupus familiaris. The gist of the method: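 Isolated dog sinoatrial node preparation, cross-circulated through cannulated arteries with blood from a pentobarbital-anesthetized, heparinized donor dog. Compounds were given intra-arterially by microsyringe, and sinus rate was recorded. Reported as an activity ratio: amrinone ED50 (dose giving half-maximal amrinone response) divided by the test-compound dose producing the same response.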

Structures are written as SMILES.

Regarding `COc1ccc(CNCC(O)COc2ccc3nc(O)ccc3c2)cc1` (stereo unspecified), the Activity in the assay listed under Canis familiaris [1] was determined as 4.9; in the assay listed under Canis familiaris [2], 0.

For the compound `CCN(Cc1ccccc1)CC(O)COc1cc(C)c2nc(O)ccc2c1` (stereo unspecified), the Activity in the assay listed under Canis familiaris [1] is 0.8; in the assay filed under Canis familiaris [2], -0.4.

Turning to `CN(Cc1ccccn1)CC(O)COc1ccc2nc(O)ccc2c1` (stereo unspecified), the Activity in the assay listed under Canis familiaris [1] came to 2.2; in the assay filed under Canis familiaris [2], 0.

`Oc1ccc2cc(OCC(O)CNCc3ccccc3)ccc2n1` (stereo unspecified): the Activity in the assay filed under Canis familiaris [1] came out at 2.2; in the assay filed under Canis familiaris [2], 0.

Consider `CN(CCSc1ccccc1)CC(O)COc1ccc2nc(O)ccc2c1` (stereo unspecified), for which the Activity is on record as 4.5 in the assay listed under Canis familiaris [1] and -1.1 in the assay listed under Canis familiaris [2].

Regarding `CCN(CCOc1ccccc1)CC(O)COc1ccc2nc(O)ccc2c1` (stereo unspecified), the Activity in the assay listed under Canis familiaris [1] was determined as 5.3; in the assay filed under Canis familiaris [2], 0.

As for `COc1ccc(CCNCC(O)COc2ccc3nc(O)ccc3c2)cc1OC` (stereo unspecified), the Activity was 1.7 in the assay filed under Canis familiaris [1] and -0.5 in the assay listed under Canis familiaris [2].

For the compound `CN(Cc1ccncc1)CC(O)COc1ccc2nc(O)ccc2c1` (stereo unspecified), the Activity in the assay filed under Canis familiaris [1] is 2.3; in the assay filed under Canis familiaris [2], 0.1.

Regarding `COc1ccc(CNCC(O)COc2cccc3ccc(O)nc23)cc1OC` (stereo unspecified), the Activity in the assay listed under Canis familiaris [1] and in the assay filed under Canis familiaris [2] was 0 each time.

For `CCN(Cc1ccccc1)CC(O)COc1cc(F)c2nc(O)ccc2c1` (stereo unspecified), the Activity was 4.1 in the assay filed under Canis familiaris [1] and 0 in the assay filed under Canis familiaris [2].

Take `CCN(CCc1ccccc1)CC(O)COc1ccc2nc(O)ccc2c1` (stereo unspecified): the Activity came to 6.9 in the assay listed under Canis familiaris [1] and 0.8 in the assay filed under Canis familiaris [2].

In the case of `CN(Cc1ccc(Cl)cc1)CC(O)COc1ccc2nc(O)ccc2c1` (stereo unspecified), the Activity stood at 4 in the assay filed under Canis familiaris [1] and 0.1 in the assay filed under Canis familiaris [2].

On to `Oc1ccc2cc(OCC(O)CNCc3ccc(F)cc3)ccc2n1` (stereo unspecified), for which the Activity in the assay filed under Canis familiaris [1] is listed as 3.5; in the assay listed under Canis familiaris [2] it was 0.

Regarding `CN(CCCN(C)c1ccccc1)CC(O)COc1ccc2nc(O)ccc2c1` (stereo unspecified), the Activity in the assay filed under Canis familiaris [1] is 1.3; in the assay filed under Canis familiaris [2], 0.

In the case of `COc1ccc(CNCC(O)COc2cc(C)c3nc(O)ccc3c2)cc1OC` (stereo unspecified), the figures for the Activity in the assay listed under Canis familiaris [1] and in the assay filed under Canis familiaris [2] were 0.5 and 0, respectively.

For the compound `COc1ccc(CNCC(O)COc2ccc3ccc(O)nc3c2)cc1OC` (stereo unspecified), the Activity is given as 0 in the assay filed under Canis familiaris [1] and -0.2 in the assay filed under Canis familiaris [2].

Regarding `CN(CC[S+]([O-])c1ccccc1)CC(O)COc1ccc2nc(O)ccc2c1` (stereo unspecified), the results for the Activity in the assay listed under Canis familiaris [1] and in the assay filed under Canis familiaris [2] were 2.3 and 0, respectively.

Regarding `CN(CCc1ccccn1)CC(O)COc1ccc2nc(O)ccc2c1` (stereo unspecified), the Activity amounted to 2.2 in the assay listed under Canis familiaris [1] and 0 in the assay listed under Canis familiaris [2].

Take `CN(Cc1ccccc1)CC(O)COc1ccc2c(c1)CCC(=O)N2` (stereo unspecified): the Activity in the assay listed under Canis familiaris [1] is on record as 0.1; in the assay filed under Canis familiaris [2] it was -0.2.

Turning to `CN(CCN(C)c1ccccc1)CC(O)COc1ccc2nc(O)ccc2c1` (stereo unspecified), the Activity is on record as 5 in the assay listed under Canis familiaris [1] and 0 in the assay filed under Canis familiaris [2].

Take `CN(Cc1ccccc1)CC(O)COc1ccc2nc(O)c(C#N)cc2c1` (stereo unspecified): the Activity in the assay filed under Canis familiaris [1] is recorded as 1.6; in the assay listed under Canis familiaris [2], 1.1.

Take `Oc1ccc2cc(OCC(O)CNCc3ccccn3)ccc2n1` (stereo unspecified): the Activity was found to be 0.6 in the assay listed under Canis familiaris [1] and 0 in the assay filed under Canis familiaris [2].

For the compound `COc1cccc(CNCC(O)COc2ccc3nc(O)ccc3c2)c1` (stereo unspecified), the Activity in the assay filed under Canis familiaris [1] is recorded as 3.8; in the assay filed under Canis familiaris [2] it was 0.

Consider `CN(CCS(=O)(=O)c1ccccc1)CC(O)COc1ccc2nc(O)ccc2c1` (stereo unspecified), for which the Activity in the assay filed under Canis familiaris [1] was 2.1; in the assay listed under Canis familiaris [2], 0.1.

As to `Oc1ccc2cc(OCC(O)CNCCc3ccccc3)ccc2n1` (stereo unspecified), the Activity worked out at 1.5 in the assay filed under Canis familiaris [1] and 0 in the assay filed under Canis familiaris [2].

For the compound `CN(Cc1ccccc1)CC(O)COc1ccc2nc(O)ccc2c1` (stereo unspecified), the Activity in the assay listed under Canis familiaris [1] is 5.1; in the assay listed under Canis familiaris [2], 0.

In the case of `Oc1ccc2cc(OCC(O)CNCc3cccs3)ccc2n1` (stereo unspecified), the Activity in the assay listed under Canis familiaris [1] is listed as 3.1; in the assay filed under Canis familiaris [2], 0.8.

For `COc1ccc(CN(C)CC(O)COc2ccc3nc(O)ccc3c2)cc1` (stereo unspecified), the results for the Activity in the assay filed under Canis familiaris [1] and in the assay listed under Canis familiaris [2] were 2.8 and 0.2, respectively.

Regarding `COc1ccc(CNCC(O)COc2cccc3nc(O)ccc23)cc1OC` (stereo unspecified), the Activity in the assay filed under Canis familiaris [1] and in the assay filed under Canis familiaris [2] was 0 each time.

Turning to `CCN(CCCc1ccccc1)CC(O)COc1ccc2nc(O)ccc2c1` (stereo unspecified), the Activity is reported as 3.2 in the assay filed under Canis familiaris [1] and 0.2 in the assay listed under Canis familiaris [2].

With `Oc1ccc2cc(OCC(O)CNCCCc3ccccc3)ccc2n1` (stereo unspecified), the Activity in the assay filed under Canis familiaris [1] came out at 3.6; in the assay filed under Canis familiaris [2] it was 0.4.

Regarding `Oc1ccc2cc(OCC(O)CNCc3ccc(Cl)cc3)ccc2n1` (stereo unspecified), the Activity is 4.9 in the assay filed under Canis familiaris [1] and 0 in the assay listed under Canis familiaris [2].

As for `Cc1ccc(CN(C)CC(O)COc2ccc3nc(O)ccc3c2)cc1` (stereo unspecified), the Activity in the assay listed under Canis familiaris [1] is listed as 1.7; in the assay filed under Canis familiaris [2], 0.

For the compound `COc1ccc(CNCC(O)COc2ccc3[nH]c(=O)ccc3c2)cc1OC` (stereo unspecified) [TOBORINONE], the Activity in the assay listed under Canis familiaris [1] was determined as 5.2; in the assay listed under Canis familiaris [2], 0.

For the compound `CN(CCCSc1ccccc1)CC(O)COc1ccc2nc(O)ccc2c1` (stereo unspecified), the values for the Activity in the assay filed under Canis familiaris [1] and in the assay filed under Canis familiaris [2] were 1.3 and 4.3, respectively.

With `CN(Cc1cccnc1)CC(O)COc1ccc2nc(O)ccc2c1` (stereo unspecified), the Activity came out at 1.7 in the assay filed under Canis familiaris [1] and 0.3 in the assay filed under Canis familiaris [2].

In the case of `CCN(Cc1ccccc1)CC(O)COc1ccc2nc(O)ccc2c1` (stereo unspecified), the Activity in the assay filed under Canis familiaris [1] is 4; in the assay filed under Canis familiaris [2] it was 0.

As for `CN(Cc1ccc(F)cc1)CC(O)COc1ccc2nc(O)ccc2c1` (stereo unspecified), the results for the Activity in the assay listed under Canis familiaris [1] and in the assay listed under Canis familiaris [2] were 2.8 and 0, respectively.

For the origin of these results see ChEMBL document CHEMBL1125299, “Novel positive inotropic agents: synthesis and biological activities of 6-(3-amino-2-hydroxypropoxy)-2(1H)-quinolinone derivatives” (1992).
